# Source: PubChem BioAssay AID602232 (The Scripps Research Institute Molecular Screening Center, 2012)
# Values without a mark were called inactive. Active and inactive are the calls of the source.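 The calls were made as follows: active = normalized ATPase activity over 10% above control, with a t-test p below 0.05 against the vehicle group; inactive = the rest.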
# Test: calcium sensitizers of cardiac myofibril ATPase, mechanism study for cardiac RTF activator project, biochemical, absorbance, porcine cardiac myofibrils, powder samples (AID 602232)
# Settings: phosphate absorbance 660 nm, at 10 µM, active compounds read high
# Outline: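 Buffer or medium: pH 7.0 pCa buffer at half-maximal calcium; read-out: ATPase activity relative to DMSO wells; also added: 3.02 mM ATP; times: 5 min compound preincubation, then 7 min ATPase reaction, 25 °C; benchmarks: DMSO-treated wells as reference; repeats: five replicate wells per compound; detection: phosphate absorbance at 660 nm, Fiske-Subbarow reagent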
row,SMILES,normalized ATPase activity
1,COc1ccccc1NS(=O)(=O)c1cc([N+](=O)[O-])ccc1N/N=C/c1c(C)[nH]c2ccccc12,1.08
2,CCOC(=O)c1sc(N)c(C#N)c1COC(=O)CNC(=O)c1cc(OC)c(OC)c(OC)c1,1.11 (active)
3,CCN1C(=O)/C(=C/C=C2/SCCN2C)SC1=S,1.07
4,S=C(Nc1ccc(N2CCOCC2)cc1)Nc1ccc2nc(-c3ccco3)c(-c3ccco3)nc2c1,1.06
5,COc1ccc(-c2nc3ccc(C4=NNC(=O)CC4C)cc3[nH]2)cc1 (stereo not given),1.05
6,CCCN1CCc2c(sc(NC(=S)NC(=O)c3ccccc3)c2C#N)C1,0.984
7,CCN1C(=O)/C(=C/N2CCc3ccccc32)SC1=S,0.984
8,CCN(CC)c1ccc(/C=c2\sc3nc4ccccc4n3c2=O)c(O)c1,0.988
9,CCN(CC)c1ccc(/C=C2\SC(N)=NC2=O)cc1,0.992
10,Cc1ccc(/C=C2\Oc3c(ccc(O)c3CN3CCN(CCO)CC3)C2=O)cc1,0.928
11,CC(C)COCC(CN(Cc1ccccc1)c1ccccc1)N1CCCC1 (stereo not given),1.05
12,COc1ccc(OC)c(/C=C2\N=C(c3ccccc3)OC2=O)c1,1.03
13,CCOC(=O)c1cc2n(c1N)-c1ccccc1C2=O,1.03
14,CN1CCN(CCCN2c3ccccc3Sc3ccc(C(F)(F)F)cc32)CC1,0.986
15,Cc1cccn2c(=O)c(/C=C3\SC(=S)N(CC(C)C)C3=O)c(NCCCOC(C)C)nc12,1.11 (active)
